Screening data: PubChem, The Scripps Research Institute Molecular Screening Center
Hits are enriched below; roughly 4.6% of the tested compounds scored in any of these assays.
OX1R antag-1: antagonists of human orexin 1 receptor (OX1R) | Orexin/Hypocretin receptor type 1 (Homo sapiens), O43613 | OX1R-expressing cells, FRET antagonist read-out | inhibition, % at 6.6 µM | 330,000 compounds, 1.8% hits | AID 485270, 2010; in the data active = inhibition mostly above about 38%, no sharp cut-off; inactive = mostly below about 40%
TAAR1 ag: human TAAR1 agonists, primary screen, Fluo-8 calcium fluorescence, CHO RD-HGA16 cells; Trace amine-associated receptor 1 (Homo sapiens), Q96RJ0; vehicle wells 0%, saturating PEA agonist 100%; activation, % at 3 µM; 360,000 compounds, 0.99% hits;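 active = activation above the mean activation of all test compounds in the run plus 3 SD, cut at about 38% in these data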
Target sequence (Q96RJ0 whole entry, looked up): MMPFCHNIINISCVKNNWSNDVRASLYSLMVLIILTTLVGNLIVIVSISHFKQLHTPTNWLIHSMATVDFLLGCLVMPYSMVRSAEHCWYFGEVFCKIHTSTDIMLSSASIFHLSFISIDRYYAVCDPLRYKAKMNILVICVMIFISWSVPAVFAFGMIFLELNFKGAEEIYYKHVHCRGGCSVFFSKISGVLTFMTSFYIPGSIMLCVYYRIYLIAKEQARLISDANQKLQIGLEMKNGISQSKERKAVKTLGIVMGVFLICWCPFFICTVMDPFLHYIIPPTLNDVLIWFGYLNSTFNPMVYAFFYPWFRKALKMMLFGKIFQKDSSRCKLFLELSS
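Assay system: CHO-derived RD-HGA16 cells with stable Gα16 and human TAAR1; timing: 17-24 h seeding, 75 min 37 °C dye, 30 min RT; read-out: % activation from peak over basal fluorescence ratio, DMSO-to-PEA scaled; measured by: kinetic Fluo-8 calcium fluorescence; benchmarks: low control DMSO, high control PEA (EC100); doses: 3 µM single concentration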
GPR7 antagonist: GPR7 receptor antagonists, primary screen, cell-based, fluorescence, single concentration. Neuropeptides B/W receptor type 1 (Homo sapiens), P48145. GPR7-expressing cells, fluorescence antagonist assay. inhibition, % at 4.4 µM. 290,000 compounds, 1.1% hits. AID 1861, 2009; in the data active = inhibition above about 16%, passing the limit was not always enough;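 also: cells stimulated with the agonist NPW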
Target sequence (P48145 whole entry, looked up): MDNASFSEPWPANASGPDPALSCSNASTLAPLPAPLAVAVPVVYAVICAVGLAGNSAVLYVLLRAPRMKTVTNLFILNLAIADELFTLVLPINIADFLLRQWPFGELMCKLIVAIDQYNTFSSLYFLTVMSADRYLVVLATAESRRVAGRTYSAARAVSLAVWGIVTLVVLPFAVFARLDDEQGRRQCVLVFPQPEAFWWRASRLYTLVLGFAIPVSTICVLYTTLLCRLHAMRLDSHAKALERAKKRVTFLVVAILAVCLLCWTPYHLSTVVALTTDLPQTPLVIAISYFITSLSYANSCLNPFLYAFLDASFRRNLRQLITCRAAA
TAAR1 antagonist: human TAAR1 antagonists, primary screen, Fluo-8 calcium fluorescence, CHO RD-HGA16 cells; Trace amine-associated receptor 1 (Homo sapiens), Q96RJ0; antagonist; inhibition, % at 3 µM; 360,000 compounds, 1.5% hits;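 active = inhibition above a per-plate cutoff, the mean inhibition of test compounds on that plate plus 3 SD, cut at about 49% in these data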
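Test system: CHO RD-HGA16 cells bearing hTAAR1 | Reagent: β-PEA, EC80 | Compound dosing: 3 µM, single point | Schedule: Dye loading 75 min at 37 °C, then 30 min room temperature | Signal: Calcium fluorescence with Fluo-8 | Evaluation: Percent inhibition of PEA-evoked calcium signal, max/basal emission ratio | Control set: DMSO-only wells and EC80 β-PEA-stimulated wells | Repeats: Singlicate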
OX1R antag-2: OX1R (HCRTR1) antagonists, primary screen, fluorescence, CHO/OX1R cells, Fluo-8 calcium, orexin A. Fluo-8 calcium fluorescence. Orexin/Hypocretin receptor type 1 (Homo sapiens), O43613. inhibition, % at 5 µM. 330,000 compounds, 0.43% hits;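 active = inhibition above its plate's threshold, mean inhibition of all tested compounds on the plate plus 3 SD, cut at about 37% in these data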
CHO parental Ca: ATP-evoked calcium signal inhibitors, parental CHO, primary screen, counter-screen for OX1R antagonist project, cell-based, fluorescence, Fluo-8 calcium dye; inhibition, % at 5.6 µM; 330,000 compounds, 0.63% hits; parental CHO-K1, ATP-induced calcium, Fluo-8 fluorescence;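 active = inhibition above that plate's mean sample inhibition plus 3 SD, cut at about 26% in these data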
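Material – parental CHO cells · Reagent – ATP stimulus · Compound – single nominal dose of 5.6 µM per compound · Detection – Fluo-8 fluorescence · Read-out basis – percent inhibition of calcium signal · Controls – ATP-challenged DMSO wells low, unchallenged DMSO wells high · Repeats – no replicates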
A number is an active result; 0 = inactive; - = no result shown.

SMILES	OX1R antag-1	TAAR1 ag	GPR7 antagonist	TAAR1 antagonist	OX1R antag-2	CHO parental Ca
Cc1cc(C(=O)NC2CCCc3c2cnn3-c2ccc(C(C)(C)C)cc2)nn1C (stereo not given)	0	0	0	0	0	50.8
CC1CCCCN1CCNC(=O)C1CCCN(S(=O)(=O)c2cccc3nsnc23)C1 (stereo not given)	46	0	0	0	0	0
O=C(c1ccccc1)c1ccc(OCC(O)CNC2CCCc3ccccc32)cc1 (stereo not given)	0	0	0	0	0	0
C=CCn1c(-c2ccc(S(=O)(=O)N3CCOCC3)cc2)csc1=Nc1ccccc1	0	0	0	0	0	39
CCc1cc(-c2[nH]ncc2-c2ccc([N+](=O)[O-])cc2)c(O)cc1OC	0	-	0	-	0	59.6
CN(C)C(=O)CSc1nnc(-c2cc(-c3cccs3)nc3ccccc23)o1	0	0	0	49.5	0	0
O=C(CCCn1c(=S)[nH]c2cc3c(cc2c1=O)OCO3)N1CCc2ccccc2C1	0	0	0	0	0	0
c1cncc(-c2nc(NCc3ccc4c(c3)OCO4)c3ccccc3n2)c1	0	0	0	0	0	0
O=C(c1ccc(F)cc1)n1c(NCc2ccccc2)n[nH]c1=S	0	0	0	0	0	0
Cc1ccc(/C=C2\SC(=S)N(CCC(=O)NNS(=O)(=O)c3ccc(C)cc3)C2=O)cc1	0	0	21	0	0	0
C/C(N)=C(/C#N)C(=O)CSc1nc2ccc(C)cc2[nH]1	0	0	0	0	0	0
C/C(=N\NC(=O)CCc1ccc(S(=O)(=O)N2CCOCC2)cc1)c1ccccc1Cl	0	0	0	0	0	0
CC(C)CC1O[C@@H](C)[C@@H]2CN3CCc4c([nH]c5ccccc45)[C@@H]3C[C@@H]2N1C (stereo not given in full)	-	0	-	0	-	-
CC1OC(COCc2ccccc2)Cc2[nH][nH]c(=O)c21 (stereo not given)	-	0	-	0	-	-
CCCCCCCCCCCCOC(=O)C[N+](C)(C)C	0	38	0	49	0	0
COc1ccc2c(c1)Cc1sc(NC(=O)c3ccco3)nc1-2	65	0	0	0	0	0
CCCCOc1ccccc1C1CC(=O)NC2=C1C(=O)CCC2 (stereo not given)	0	0	20	0	0	0
CCOC(=O)C1=CCN(S(=O)(=O)c2ccc(Cl)cc2)C1c1ccc(Br)cc1 (stereo not given)	-	0	-	0	-	-
Cn1c2ccccc2c(=O)c2ccc(NCc3ccc4c(c3)OCO4)cc21	-	0	-	0	-	-
Cc1nc2cc(NC(=O)Nc3cccc4ccccc34)ccc2n1C	0	0	0	0	0	0
O=C(c1ccc2ncsc2c1)N1CCN(c2cccc(C(F)(F)F)c2)CC1	-	0	-	0	-	-
Cn1cccc1CC(=O)N/N=C\c1c2ccccc2cc2ccccc12	39	0	0	0	0	0
Cc1ccc(C(C)C)c(OCCCn2ccnc2C)c1	0	0	0	0	0	0
CCc1ccc(/C=C2\SC(=S)N(CCCC(=O)N(CCO)c3ccccc3)C2=O)cc1	-	0	-	0	-	-
COC(=O)c1ccc(NC(=O)Nc2ccc(F)cc2F)cc1	0	0	0	0	0	0
SMILES	OX1R antag-1	TAAR1 ag	GPR7 antagonist	TAAR1 antagonist	OX1R antag-2	CHO parental Ca
CCC(=O)Nc1sc2c(c1C#N)CC(C)(CC)OC2 (stereo not given)	0	0	0	0	0	0
O=C(Cn1cnc2cc([N+](=O)[O-])ccc2c1=O)Nc1ccc(Br)cc1	0	0	0	0	0	0
Cc1ccc(-c2nc3cccnc3o2)cc1NC(=O)COc1ccc(Cl)cc1C	0	0	0	0	0	0
NS(=O)(=O)c1ccc(NNC(=O)c2ccc(Br)o2)c([N+](=O)[O-])c1	58.1	0	-	0	0	0
CCn1c(=O)c(C(=O)NNC(=O)c2ccccc2Cl)c(O)c2ccccc21	0	54	0	0	0	0
COc1ccc(/C=C2/C(=O)N(c3c(F)c(F)c(F)c(F)c3F)N=C2C)cc1	0	42	0	0	0	0
COc1ccc(NC(=O)CSc2nncn2C)c([N+](=O)[O-])c1	38.4	0	0	0	0	0
CCN(CC)C(=O)C1=C(C)N(CCCOC)C(=O)C(CC(=O)NCCN2CCOCC2)C1 (stereo not given)	-	0	-	0	-	-
CN(C)c1ccc(C=C2SC(=S)N(Cc3ccco3)C2=O)cc1	-	44	-	53	-	-
O=C(O)c1cc2ccccc2c(N=Nc2cccnc2)c1O	73.6	-	0	-	0	0
NC(=O)c1ccsc1NC(=O)COC(=O)CCc1ccccc1	-	0	-	0	-	-
N#C/C(=C/c1ccc(Sc2nc3ccccc3[nH]2)o1)c1cccc(F)c1	58.8	0	0	0	0	0
COc1cccc(N(C(=O)c2snc(C(N)=O)c2N)C(C(=O)NCc2ccccc2)c2ccc(O)cc2)c1 (stereo not given)	0	0	0	54.0	0	0
O=C(CCN1C(=O)/C(=C\c2ccccc2)SC1=S)NNC(=O)c1cccnc1	0	0	0	54	0	0
CCOc1cccc(C(=O)Nc2cccc(-c3nnc(-c4ccccc4)o3)c2)c1	0	0	0	0	0	0
C[C@@H]1CN([C@@H](C)CO)C(=O)CCCn2cc(nn2)CO[C@H]1CN(C)C(=O)Nc1cccc(F)c1	-	0	-	0	-	-
CC(C)Oc1cccc(-c2cc(C(=O)N3CCN(S(C)(=O)=O)CC3)c3ccccc3n2)c1	0	0	0	0	0	0
O=C(NCc1cccc(C(F)(F)F)c1)c1cc(Cl)cc(Cl)c1	41.7	0	0	0	0	0
COc1ccc(CNc2ccc([N+](=O)[O-])cc2C)cc1	0	0	0	0	0	38
Cc1ccccc1C(=O)Nc1ccc(-c2nc3ccc(C(=O)c4ccccc4)cc3[nH]2)cc1	0	0	0	103	0	0
Cc1cc(C)c(C#N)c(SCc2nnc(-c3ccccc3[N+](=O)[O-])o2)n1	0	0	0	0	0	0
Cc1cccc(-c2cccc(NC(=O)C3CCCN(Cc4cccnc4)C3)c2)c1 (stereo not given)	-	0	0	0	-	-
COc1cc(/C=C2/SC(=S)NC2=O)ccc1OS(=O)(=O)c1ccc(C)cc1	63.6	-	0	-	0	0
COc1cccc(/C=N/Nc2ccccc2C(=O)O)c1O	0	0	0	0	0	0
